Measurements published in article PMC5089614 (British Journal of Clinical Pharmacology, 2016).
Entries after “also recorded” stand apart in the source; their conditions may differ. Where two headings read alike, the source gives them in different places.

Key:
[1] = cited from earlier work
[2] = Safety/tolerability: adverse events graded by NCI CTCAE v4.03; type: in vivo, human
Method in brief: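 Solid tumour patients got oral test compound by hepatic group: normal 4 mg, moderate 2.3 mg, severe 1.5 mg. Dosing continued in a second part, with escalation allowed up to 4 mg. AEs were monitored from first dose until 30 days after the last dose and graded by CTCAE v4.03. Safety population was all patients with ≥1 dose. Investigators assigned relatedness.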

plasma proteins = type: in vitro ADME, human
Method in brief: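 Each patient's predose plasma was spiked with test compound at 70 or 280 ng ml−1 and run in triplicate by rapid equilibrium dialysis. Dialysis was 3 h at 37 °C against isotonic sodium phosphate buffer (120 mM, pH 7.5) across an 8000-Da cut-off membrane. Donor plasma and receiver buffer were each mixed 50:50 with the opposite matrix and quantified by LC/MS/MS.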

[3] = moderate impairment 2.3 mg (n = 15)
[4] = n = 1, not attributed to ixazomib
[5] = severe hepatic impairment group
[6] = severe impairment 1.5 mg (n = 20)

CC(C)C[C@H](NC(=O)CNC(=O)c1cc(Cl)ccc1Cl)B(O)O [ixazomib]
half-life ([1]; after oral dosing): 96 to 220 h | renal clearance [1]: 0 to 0.51 L/h | median time to reach peak concentration (T max) ([1]; clinical studies): 0.5 to 2.0 h | effect of mild hepatic impairment on PK ([1]; population PK analysis, cancer patients, NCI ODWG criteria): no clinically relevant PK changes | effect of mild and moderate renal impairment on PK ([1]; population PK analysis, creatinine clearance ≥30 ml min^−1): did not alter ixazomib PK | Drug-related AEs, patients ([2]; all patients (N = 48)): 46% | Drug-related decreased appetite ([2]; all patients (N = 48)): 8% | Drug-related dehydration ([2]; all patients (N = 48)): 6% | Drug-related diarrhoea ([2]; all patients (N = 48)): 6% | Drug-related fatigue ([2]; all patients (N = 48)): 8% | Drug-related nausea ([2]; all patients (N = 48)): 17% | Drug-related vomiting ([2]; all patients (N = 48)): 10% | drug-related serious dehydration ([2]; all patients (N = 48)): 4% | drug-related serious dyspnoea ([2]; all patients (N = 48)): 2% | drug-related serious fall ([2]; all patients (N = 48)): 2% | drug-related serious oesophageal ulcer ([2]; all patients (N = 48)): 2% | grade 3 drug-related anaemia ([2]; all patients (N = 48)): 2% | grade 3 drug-related dehydration ([2]; all patients (N = 48)): 6% | grade 3 drug-related fall ([2]; all patients (N = 48)): 2% | grade 3 drug-related fatigue ([2]; all patients (N = 48)): 4% | grade 4 drug-related AE ([2]; all patients (N = 48)): no drug‐related grade 4 adverse events; also recorded: no patient had a grade 4 drug‐related AE | patients with serious AEs ([2]; all patients (N = 48)): 65% | rate of on-study deaths ([2]; all patients (N = 48)): 29% | on-study deaths, number ([2]; all patients, none related to ixazomib, all related to progressive disease): 14 | patients with drug-related serious AEs ([2]; five serious AEs in four patients): 8% | incidence of drug-related grade ≥3 AEs ([2]; moderate hepatic impairment, 2.3 mg): 20% | Abdominal pain, any-grade TEAE [2, 3]: 2 (13) n (%) | Acute renal failure, any-grade TEAE [2, 3]: 1 (7) n (%) | Acute renal failure, grade ≥3 TEAE [2, 3]: 1 (7) n (%) | Anaemia, any-grade TEAE [2, 3]: 3 (20) n (%) | Anaemia, grade ≥3 TEAE [2, 3]: 1 (7) n (%) | Any-grade AE [2, 3]: 15 (100) n (%) | Ascites, any-grade TEAE [2, 3]: 3 (20) n (%) | Ascites, grade ≥3 TEAE [2, 3]: 2 (13) n (%) | Back pain, any-grade TEAE [2, 3]: 0 n (%) | Cough, any-grade TEAE [2, 3]: 2 (13) n (%) | Decreased appetite, any-grade TEAE [2, 3]: 2 (13) n (%) | Dehydration, any-grade TEAE [2, 3]: 2 (13) n (%) | Dehydration, grade ≥3 TEAE [2, 3]: 2 (13) n (%) | Diarrhoea, any-grade TEAE [2, 3]: 1 (7) n (%) | Dyspnoea, any-grade TEAE [2, 3]: 3 (20) n (%) | Fatigue, any-grade TEAE [2, 3]: 4 (27) n (%) | Fatigue, grade ≥3 TEAE [2, 3]: 1 (7) n (%) | Grade ≥3 AE [2, 3]: 13 (87) n (%) | Hyperbilirubinaemia, any-grade TEAE [2, 3]: 5 (33) n (%) | Hyperbilirubinaemia, grade ≥3 TEAE [2, 3]: 5 (33) n (%) | Hyperkalaemia, any-grade TEAE [2, 3]: 2 (13) n (%) | Hypotension, any-grade TEAE [2, 3]: 1 (7) n (%) | Hypotension, grade ≥3 TEAE [2, 3]: 1 (7) n (%) | Insomnia, any-grade TEAE [2, 3]: 2 (13) n (%) | Leukocytosis, grade ≥3 TEAE [2, 3]: 1 (7) n (%) | Nausea, any-grade TEAE [2, 3]: 4 (27) n (%) | Peripheral oedema, any-grade TEAE [2, 3]: 9 (60) n (%) | Pyrexia, any-grade TEAE [2, 3]: 2 (13) n (%) | Upper abdominal pain, any-grade TEAE [2, 3]: 1 (7) n (%) | Vomiting, any-grade TEAE [2, 3]: 2 (13) n (%) | discontinuation owing to acute hepatic failure [2, 4]: 2% | discontinuation owing to acute renal failure [2, 4]: 2% | discontinuation owing to axillary pain/groin pain [2, 4]: 2% | discontinuation owing to confusional state [2, 4]: 2% | discontinuation owing to peritoneal haemorrhage [2, 4]: 2% | discontinuation owing to progression of pancreatic carcinoma [2, 4]: 2% | Abdominal pain, any-grade TEAE ([2]; normal function 4 mg (n = 13)): 2 (15) n (%) | Acute renal failure, any-grade TEAE ([2]; normal function 4 mg (n = 13)): 0 n (%) | Acute renal failure, grade ≥3 TEAE ([2]; normal function 4 mg (n = 13)): 0 n (%) | Anaemia, any-grade TEAE ([2]; normal function 4 mg (n = 13)): 2 (15) n (%) | Anaemia, grade ≥3 TEAE ([2]; normal function 4 mg (n = 13)): 1 (8) n (%) | Any-grade AE ([2]; normal function 4 mg (n = 13)): 13 (100) n (%) | Ascites, any-grade TEAE ([2]; normal function 4 mg (n = 13)): 0 n (%) | Ascites, grade ≥3 TEAE ([2]; normal function 4 mg (n = 13)): 0 n (%) | Back pain, any-grade TEAE ([2]; normal function 4 mg (n = 13)): 2 (15) n (%) | Cough, any-grade TEAE ([2]; normal function 4 mg (n = 13)): 1 (8) n (%) | Decreased appetite, any-grade TEAE ([2]; normal function 4 mg (n = 13)): 7 (54) n (%) | Dehydration, any-grade TEAE ([2]; normal function 4 mg (n = 13)): 3 (23) n (%) | Dehydration, grade ≥3 TEAE ([2]; normal function 4 mg (n = 13)): 0 n (%) | Diarrhoea, any-grade TEAE ([2]; normal function 4 mg (n = 13)): 4 (31) n (%) | Dyspnoea, any-grade TEAE ([2]; normal function 4 mg (n = 13)): 4 (31) n (%) | Fatigue, any-grade TEAE ([2]; normal function 4 mg (n = 13)): 6 (46) n (%) | Fatigue, grade ≥3 TEAE ([2]; normal function 4 mg (n = 13)): 2 (15) n (%) | Grade ≥3 AE ([2]; normal function 4 mg (n = 13)): 6 (46) n (%) | Hyperbilirubinaemia, any-grade TEAE ([2]; normal function 4 mg (n = 13)): 0 n (%) | Hyperbilirubinaemia, grade ≥3 TEAE ([2]; normal function 4 mg (n = 13)): 0 n (%) | Hyperkalaemia, any-grade TEAE ([2]; normal function 4 mg (n = 13)): 1 (8) n (%) | Hypotension, any-grade TEAE ([2]; normal function 4 mg (n = 13)): 0 n (%) | Hypotension, grade ≥3 TEAE ([2]; normal function 4 mg (n = 13)): 0 n (%) | Insomnia, any-grade TEAE ([2]; normal function 4 mg (n = 13)): 3 (23) n (%) | Leukocytosis, grade ≥3 TEAE ([2]; normal function 4 mg (n = 13)): 0 n (%) | Nausea, any-grade TEAE ([2]; normal function 4 mg (n = 13)): 9 (69) n (%) | Peripheral oedema, any-grade TEAE ([2]; normal function 4 mg (n = 13)): 2 (15) n (%) | Pyrexia, any-grade TEAE ([2]; normal function 4 mg (n = 13)): 1 (8) n (%) | Upper abdominal pain, any-grade TEAE ([2]; normal function 4 mg (n = 13)): 2 (15) n (%) | Vomiting, any-grade TEAE ([2]; normal function 4 mg (n = 13)): 7 (54) n (%) | incidence of drug-related grade ≥3 AEs ([2]; normal hepatic function, 4 mg): 23% | incidence of peripheral neuropathy (PN) ([2]; one patient, grade 2, treatment-related, history of neuropathy): 2% | patients with rash-related AEs ([2]; seven events in total, all grade 1 or 2, none serious): Five | on-study deaths, number [2, 5]: eight | incidence of drug-related grade ≥3 AEs ([2]; severe hepatic impairment, 1.5 mg): 5% | Abdominal pain, any-grade TEAE [2, 6]: 2 (10) n (%) | Acute renal failure, any-grade TEAE [2, 6]: 6 (30) n (%) | Acute renal failure, grade ≥3 TEAE [2, 6]: 5 (25) n (%) | Anaemia, any-grade TEAE [2, 6]: 3 (15) n (%) | Anaemia, grade ≥3 TEAE [2, 6]: 2 (10) n (%) | Any-grade AE [2, 6]: 20 (100) n (%) | Ascites, any-grade TEAE [2, 6]: 3 (15) n (%) | Ascites, grade ≥3 TEAE [2, 6]: 2 (10) n (%) | Back pain, any-grade TEAE [2, 6]: 3 (15) n (%) | Cough, any-grade TEAE [2, 6]: 3 (15) n (%) | Decreased appetite, any-grade TEAE [2, 6]: 1 (5) n (%) | Dehydration, any-grade TEAE [2, 6]: 3 (15) n (%) | Dehydration, grade ≥3 TEAE [2, 6]: 2 (10) n (%) | Diarrhoea, any-grade TEAE [2, 6]: 1 (5) n (%) | Dyspnoea, any-grade TEAE [2, 6]: 4 (20) n (%) | Fatigue, any-grade TEAE [2, 6]: 5 (25) n (%) | Fatigue, grade ≥3 TEAE [2, 6]: 1 (5) n (%) | Grade ≥3 AE [2, 6]: 18 (90) n (%) | Hyperbilirubinaemia, any-grade TEAE [2, 6]: 5 (25) n (%) | Hyperbilirubinaemia, grade ≥3 TEAE [2, 6]: 5 (25) n (%) | Hyperkalaemia, any-grade TEAE [2, 6]: 2 (10) n (%) | Hypotension, any-grade TEAE [2, 6]: 4 (20) n (%) | Hypotension, grade ≥3 TEAE [2, 6]: 2 (10) n (%) | Insomnia, any-grade TEAE [2, 6]: 1 (5) n (%) | Leukocytosis, grade ≥3 TEAE [2, 6]: 2 (10) n (%) | Nausea, any-grade TEAE [2, 6]: 5 (25) n (%) | Peripheral oedema, any-grade TEAE [2, 6]: 4 (20) n (%) | Pyrexia, any-grade TEAE [2, 6]: 4 (20) n (%) | Upper abdominal pain, any-grade TEAE [2, 6]: 2 (10) n (%) | Vomiting, any-grade TEAE [2, 6]: 4 (20) n (%) | Abdominal pain, any-grade TEAE ([2]; total (N = 48)): 6 (13) n (%) | Acute renal failure, any-grade TEAE ([2]; total (N = 48)): 7 (15) n (%) | Acute renal failure, grade ≥3 TEAE ([2]; total (N = 48)): 6 (13) n (%) | Anaemia, any-grade TEAE ([2]; total (N = 48)): 8 (17) n (%) | Anaemia, grade ≥3 TEAE ([2]; total (N = 48)): 4 (8) n (%) | Any-grade AE ([2]; total (N = 48)): 48 (100) n (%) | Ascites, any-grade TEAE ([2]; total (N = 48)): 6 (13) n (%) | Ascites, grade ≥3 TEAE ([2]; total (N = 48)): 4 (8) n (%) | Back pain, any-grade TEAE ([2]; total (N = 48)): 5 (10) n (%) | Cough, any-grade TEAE ([2]; total (N = 48)): 6 (13) n (%) | Decreased appetite, any-grade TEAE ([2]; total (N = 48)): 10 (21) n (%) | Dehydration, any-grade TEAE ([2]; total (N = 48)): 8 (17) n (%) | Dehydration, grade ≥3 TEAE ([2]; total (N = 48)): 4 (8) n (%) | Diarrhoea, any-grade TEAE ([2]; total (N = 48)): 6 (13) n (%) | Dyspnoea, any-grade TEAE ([2]; total (N = 48)): 11 (23) n (%) | Fatigue, any-grade TEAE ([2]; total (N = 48)): 15 (31) n (%) | Fatigue, grade ≥3 TEAE ([2]; total (N = 48)): 4 (8) n (%) | Grade ≥3 AE ([2]; total (N = 48)): 37 (77) n (%) | Hyperbilirubinaemia, any-grade TEAE ([2]; total (N = 48)): 10 (21) n (%) | Hyperbilirubinaemia, grade ≥3 TEAE ([2]; total (N = 48)): 10 (21) n (%) | Hyperkalaemia, any-grade TEAE ([2]; total (N = 48)): 5 (10) n (%) | Hypotension, any-grade TEAE ([2]; total (N = 48)): 5 (10) n (%) | Hypotension, grade ≥3 TEAE ([2]; total (N = 48)): 3 (6) n (%) | Insomnia, any-grade TEAE ([2]; total (N = 48)): 6 (13) n (%) | Leukocytosis, grade ≥3 TEAE ([2]; total (N = 48)): 3 (6) n (%) | Nausea, any-grade TEAE ([2]; total (N = 48)): 18 (38) n (%) | Peripheral oedema, any-grade TEAE ([2]; total (N = 48)): 15 (31) n (%) | Pyrexia, any-grade TEAE ([2]; total (N = 48)): 7 (15) n (%) | Upper abdominal pain, any-grade TEAE ([2]; total (N = 48)): 5 (10) n (%) | Vomiting, any-grade TEAE ([2]; total (N = 48)): 13 (27) n (%) | bound fraction (mean ± SD) (plasma proteins; moderate hepatic impairment group): 99.1 ± 0.37% | bound fraction (mean ± SD) (plasma proteins; normal hepatic function group): 99.2 ± 0.34% | bound fraction (mean ± SD) (plasma proteins; [5]): 99.0 ± 0.45%
